Measurements published in article PMC8775362 (Molecular pharmaceutics, 2021).
Where two headings read alike, the source gives them in different places. Non-standard residues stand in square brackets, D forms with d. Residues, ends and D or L forms follow the SMILES beside them. *: point of attachment. 5FAM = O=C1OC2(c3ccc(O)cc3Oc3cc(O)ccc32)c2ccc(C(=O)*)cc21; Trp(6-Cl) = N[C@@H](Cc1c[nH]c2cc(Cl)ccc12)C(=O)O; pY = N[C@@H](Cc1ccc(OP(=O)(O)O)cc1)C(=O)O; Ac3c = NC1(C(=O)O)CC1; Aib = CC(C)(N)C(=O)O; βAla = NCCC(=O)O

Key:
MDM2 = settings: cited from earlier work
[1] = system: SJSA-1 human osteosarcoma cells; assay: Cell uptake and specificity of [^18F]6 in SJSA-1 cells; type: cell-based
Summary of the method: (§1)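 Cells (HepG2 in MEM, SJSA-1 in RPMI 1640, both with 10% FBS) were seeded at 2×10^5/well and held overnight at 37°C. Medium was swapped for serum-free medium holding 18.5 kBq tracer; incubation was at 37°C for 0.5, 1 or 2 h. Blocking used unlabeled parent inhibitor, either 5–50 µM for 1 h or 25 µM for the time course.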

[2] = system: HepG2 human hepatocellular carcinoma cells; assay: Cell uptake and specificity of [^18F]6 in HepG2 cells; type: cell-based
Summary of the method: as §1

P-glycoprotein = settings: neuroblastoma cells; cited from earlier work
[3] = cited from earlier work

Question: Which Kd (MDM2; read-out: binding affinity (Kd) towards MDM2, literature, same assay) does the source give for `CSCC[C@H](NC(=O)[C@H](Cc1ccccc1)NC(=O)CCNC(=O)CCNC(=O)c1ccc2c(c1)C(=O)OC21c2ccc(O)cc2Oc2cc(O)ccc21)C(=O)NC(C)(C)C(=O)N[C@@H](Cc1ccc(OP(=O)(O)O)cc1)C(=O)N[C@@H](Cc1c[nH]c2cc(Cl)ccc12)C(=O)N[C@@H](CCC(=O)O)C(=O)NC1(C(=O)N[C@@H](CC(C)C)C(=O)N[C@@H](CC(N)=O)C(N)=O)CC1` [5-FAM-PMDM6] ({5FAM-βAla-βAla}-FM[Aib][pY][Trp(6-Cl)]E[Ac3c]LN-NH2; N-terminus and C-terminus assumed) here?
Answer: The Kd was 1 ± 0.1 nM.

Question: With `COc1cc(C(=O)O)ccc1NC(=O)[C@@H]1N[C@@H](CC(C)(C)C)[C@](C#N)(c2ccc(Cl)cc2F)[C@H]1c1cccc(Cl)c1F` [RG7388, Idasanutlin] as the compound, how does the inhibition at 50 µM ([1]; Homo sapiens, SJSA-1, 1 h, read-out: inhibition of [^18F]6 uptake) read?
Answer: The inhibition at 50 µM was > 80%.

Question: What about the “effect of blocking on [^18F]6 uptake” value ([1]; SJSA-1, 25 μM RG7388, all time points 30-120 min) of the same compound?
Answer: Its value is “significantly decreased”.

Question: And the “effect of blocking on [^18F]6 uptake” value ([2]; HepG2, 25 μM RG7388, all time points 30-120 min)?
Answer: The value was “significantly decreased”.

Question: What about the inhibition at 50 µM ([2]; Homo sapiens, HepG2, 1 h, read-out: inhibition of [^18F]6 uptake) of the same compound?
Answer: Its inhibition at 50 µM is > 80%.

Question: And the “substrate of P-glycoprotein” value (P-glycoprotein)?
Answer: Its value is “not a good substrate”.

Question: And the “stability in humans in vivo” value [3]?
Answer: Its value is “fully stable”.

Question: For `COc1ccc2[nH]c3c(-c4cccc5ccccc45)nccc3c2c1` [SP-141], which Kd (MDM2; read-out: binding affinity Kd) is on record?
Answer: Its Kd is 43 nM.
